Results: ChEMBL document CHEMBL1132476, “Design and synthesis of novel alpha(1)(a) adrenoceptor-selective antagonists. 1. Structure-activity relationship in dihydropyrimidinones” (J Med Chem, 1999)
Several values for one entry are separate records, joined by “and”; a condition that tells them apart may be missing. Identical values can stand only once.

Columns and labels:
[1] = target: T1, Alpha-1D adrenergic receptor (Homo sapiens, UniProt P25100); assay: In vitro binding affinity against Alpha-1D adrenergic receptor of cloned human receptor.
T1 sequence (P25100 whole entry): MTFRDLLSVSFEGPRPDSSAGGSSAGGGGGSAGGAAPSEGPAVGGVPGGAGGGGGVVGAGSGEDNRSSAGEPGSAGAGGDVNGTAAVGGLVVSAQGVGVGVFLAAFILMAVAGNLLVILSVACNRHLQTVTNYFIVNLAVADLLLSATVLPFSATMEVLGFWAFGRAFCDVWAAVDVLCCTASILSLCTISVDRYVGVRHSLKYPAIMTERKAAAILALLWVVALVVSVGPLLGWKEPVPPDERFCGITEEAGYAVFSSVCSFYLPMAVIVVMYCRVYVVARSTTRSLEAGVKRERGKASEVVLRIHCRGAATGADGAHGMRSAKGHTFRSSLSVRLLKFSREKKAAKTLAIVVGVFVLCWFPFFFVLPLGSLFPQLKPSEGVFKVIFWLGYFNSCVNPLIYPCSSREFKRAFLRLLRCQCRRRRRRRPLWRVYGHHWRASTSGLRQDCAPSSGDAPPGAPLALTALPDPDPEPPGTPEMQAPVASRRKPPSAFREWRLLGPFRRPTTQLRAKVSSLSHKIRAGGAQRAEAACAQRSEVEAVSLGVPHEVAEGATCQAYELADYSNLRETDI

[2] = target: T2, Alpha-1B adrenergic receptor (Homo sapiens, UniProt P35368); assay: In vitro binding affinity against Alpha-1B adrenergic receptor of cloned human receptor.
T2 sequence (P35368 whole entry): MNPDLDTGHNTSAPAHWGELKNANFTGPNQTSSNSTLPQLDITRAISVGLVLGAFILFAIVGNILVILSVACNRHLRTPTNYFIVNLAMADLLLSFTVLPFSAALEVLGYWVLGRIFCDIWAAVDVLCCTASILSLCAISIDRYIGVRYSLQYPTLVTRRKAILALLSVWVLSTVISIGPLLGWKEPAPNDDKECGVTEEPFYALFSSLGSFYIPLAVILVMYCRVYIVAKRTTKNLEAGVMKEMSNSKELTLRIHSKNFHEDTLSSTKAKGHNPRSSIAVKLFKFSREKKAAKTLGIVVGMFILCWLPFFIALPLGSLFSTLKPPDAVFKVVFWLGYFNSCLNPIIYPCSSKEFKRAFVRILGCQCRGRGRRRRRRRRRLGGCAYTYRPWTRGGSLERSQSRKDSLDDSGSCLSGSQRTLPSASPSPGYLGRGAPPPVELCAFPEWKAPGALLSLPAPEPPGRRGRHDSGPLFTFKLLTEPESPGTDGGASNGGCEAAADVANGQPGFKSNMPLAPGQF

[3] = target: T3, Alpha-1A adrenergic receptor (Homo sapiens, UniProt P35348); assay: In vitro binding affinity against Alpha-1A adrenergic receptor of cloned human receptor.
T3 sequence (P35348 whole entry): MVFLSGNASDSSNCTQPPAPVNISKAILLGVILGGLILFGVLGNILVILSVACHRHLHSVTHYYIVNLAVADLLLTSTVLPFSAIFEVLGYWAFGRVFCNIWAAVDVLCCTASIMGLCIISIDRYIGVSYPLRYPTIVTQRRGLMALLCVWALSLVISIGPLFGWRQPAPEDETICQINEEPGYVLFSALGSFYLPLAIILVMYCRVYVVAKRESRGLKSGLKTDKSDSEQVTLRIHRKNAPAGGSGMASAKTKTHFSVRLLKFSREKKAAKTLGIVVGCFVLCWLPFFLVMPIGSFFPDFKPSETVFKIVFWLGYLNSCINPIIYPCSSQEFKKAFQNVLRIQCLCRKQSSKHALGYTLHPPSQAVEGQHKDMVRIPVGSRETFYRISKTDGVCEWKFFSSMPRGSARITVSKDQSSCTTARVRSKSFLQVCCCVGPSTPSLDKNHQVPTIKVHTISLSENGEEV

Canis familiaris = species on record: Canis familiaris; assay: Antagonism against phenylephrine induced contractions in isolated prostate tissue of dog; format: functional, Canis lupus familiaris, Prostate gland
In short: (§1)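 Isolated prostate strips (rat or dog) contracted with phenylephrine as agonist. Antagonist potency is expressed as Kb, derived from the shift in the agonist response by a previously published method.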

Rattus norvegicus = species on record: Rattus norvegicus; assay: Antagonism against phenylephrine induced contractions in isolated prostate tissue of rat; format: functional, Prostate gland
In short: as §1

[4] = target: T4, Alpha-1A adrenergic receptor (Rattus norvegicus, UniProt P43140); assay: In vitro binding affinity against Alpha-1A adrenergic receptor in isolated prostate tissue of rat; format: tissue-based, Prostate gland
T4 sequence (P43140 whole entry): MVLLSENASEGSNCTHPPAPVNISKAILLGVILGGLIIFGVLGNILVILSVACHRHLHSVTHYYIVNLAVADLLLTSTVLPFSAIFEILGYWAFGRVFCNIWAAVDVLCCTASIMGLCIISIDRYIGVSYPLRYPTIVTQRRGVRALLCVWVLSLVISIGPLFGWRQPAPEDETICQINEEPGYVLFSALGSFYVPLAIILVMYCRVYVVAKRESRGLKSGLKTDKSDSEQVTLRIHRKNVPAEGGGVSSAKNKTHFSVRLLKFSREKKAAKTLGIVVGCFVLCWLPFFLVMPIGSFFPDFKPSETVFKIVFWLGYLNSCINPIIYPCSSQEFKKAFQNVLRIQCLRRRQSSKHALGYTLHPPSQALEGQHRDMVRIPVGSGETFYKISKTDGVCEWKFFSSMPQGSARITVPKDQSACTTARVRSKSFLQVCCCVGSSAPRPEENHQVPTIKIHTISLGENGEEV

Homo sapiens = species on record: Homo sapiens; assay: Antagonism against phenylephrine induced contractions in isolated prostate tissue of human; format: functional; details: Prostate gland

| SMILES | Ki [1] | Ki [2] | Ki [3] | Kb (Canis familiaris) [nM] | Kb (Rattus norvegicus) [nM] | Ki [4] [nM] | Kb (Homo sapiens) [nM] |
| --- | --- | --- | --- | --- | --- | --- | --- |
| COC(=O)C1(c2ccccc2)CCN(CCCNC(=O)N2C(=O)NC(C)=C(C(N)=O)C2c2ccc([N+](=O)[O-])cc2)CC1 (centres undefined) | 140 nM | 100 nM | 0.7 nM | – | – | – | – |
| CCC1=C(C(N)=O)C(c2ccc([N+](=O)[O-])cc2)N(C(=O)NCCCN2CCC(C(=O)OC)(c3ccccc3)CC2)C(=O)N1 (centres undefined) | – | – | – | 0.85 | 2 | 0.58 | 0.04 |
| CCC1=C(C(=O)NC)C(c2ccc([N+](=O)[O-])cc2)N(C(=O)NCCCN2CCC(C(=O)OC)(c3ccccc3)CC2)C(=O)N1 (centres undefined) | 398 nM | 139 nM | 1.2 nM | – | – | – | – |
| COC(=O)C1(c2ccccc2)CCN(CCCNC(=O)N2C(=O)NC(C)=C(C(=O)O)C2c2ccc([N+](=O)[O-])cc2)CC1 (centres undefined) | 2600 nM | 1600 nM | 10 nM | – | – | – | – |
| COC(=O)C1=C(C)NC(=O)N(C(=O)NCCCN2CCC(C(=O)OC)(c3ccccc3)CC2)C1c1cccc(Cl)c1 (centres undefined) | 180 nM | 50 nM | 1.1 nM | – | – | – | – |
| CCOC(=O)C1=C(C)NC(=O)N(C(=O)NCCCN2CCC(C(=O)OC)(c3ccccc3)CC2)C1c1ccc([N+](=O)[O-])cc1 (centres undefined) | 91 nM | 15 nM | 0.3 nM | – | – | – | – |
| COC(=O)C1=C(C)NC(=O)N(C(=O)NCCCN2CCC(C(=O)OC)(c3ccccc3)CC2)C1c1ccc(F)cc1F (centres undefined) | 180 nM | 88 nM | 0.2 nM | – | – | – | – |
| COC(=O)C1=C(C)NC(=O)N(C(=O)NCCCN2CCC(C(=O)OC)(c3ccccc3)CC2)C1c1ccc2nonc2c1 (centres undefined) | 93 nM | 27 nM | 0.1 nM | – | – | – | – |
| CCC1=C(C(=O)OC)C(c2ccc([N+](=O)[O-])cc2)N(C(=O)NCCCN2CCC(C(=O)OC)(c3ccccc3)CC2)C(=O)N1 (centres undefined) | 87 nM | 37 nM | 0.8 nM | – | – | – | – |
| COC(=O)C1=C(C)NC(=O)N(C(=O)NCCCN2CCC(C(=O)OC)(c3ccccc3)CC2)C1c1ccc(F)cc1 (centres undefined) | 180 nM | 78 nM | 1.2 nM | – | – | – | – |
| COC(=O)C1=C(C)NC(=O)N(C(=O)NCCCN2CCC(C(=O)OC)(c3ccccc3)CC2)C1c1ccc([N+](=O)[O-])cc1 (centres undefined) | 180 nM and 100 nM and 80 nM | 81 nM and 28 nM and 19 nM | 0.4 nM and 0.5 nM and 2.1 nM | – | – | – | – |
| COC(=O)C1=C(C)NC(=O)N(C(=O)NCCCN2CCC(C(=O)OC)(c3ccccc3)CC2)C1c1cccc(C)c1 (centres undefined) | 320 nM | 110 nM | 1.8 nM | – | – | – | – |
| COC(=O)C1=C(C)NC(=O)N(C(=O)NCCCN2CCC(C(=O)OC)(c3ccccc3)CC2)C1c1cccc(F)c1 (centres undefined) | 150 nM | 67 nM | 1.5 nM | – | – | – | – |
| CCC1=C(C(N)=O)C(c2ccc(F)cc2F)N(C(=O)NCCCN2CCC(C(=O)OC)(c3ccccc3)CC2)C(=O)N1 (centres undefined) | 440 nM | 340 nM | – | – | – | – | – |
| CNC(=O)C1=C(C)NC(=O)N(C(=O)NCCCN2CCC(C(=O)OC)(c3ccccc3)CC2)C1c1ccc([N+](=O)[O-])cc1 (centres undefined) | 270 nM | 100 nM | 2.1 nM | – | – | – | – |
| COC(=O)C1=C(C)NC(=O)N(C(=O)NCCCN2CCC(C(=O)OC)(c3ccccc3)CC2)C1c1ccc(C)cc1 (centres undefined) | 220 nM | 77 nM | 8 nM | – | – | – | – |
| COC(=O)C1=C(C)NC(=O)N(C(=O)NCCCN2CCC(C(=O)OC)(c3ccccc3)CC2)C1c1ccc(Cl)cc1 (centres undefined) | 170 nM | 48 nM | 4.5 nM | – | – | – | – |
| COC(=O)C1=C(C)NC(=O)N(C(=O)NCCCN2CCC(c3ccccc3)(c3ccccc3)CC2)C1c1ccc([N+](=O)[O-])cc1 (centres undefined) | 120 nM | 27 nM | 5 nM | – | – | – | – |
